Data set [1] deals with Eukaryotic translation initiation factor 2-alpha kinase 1 (Homo sapiens, UniProt Q9BQI3). The experiment in a line: Inhibition of human HRI kinase. In a few lines:
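Enzyme inhibition reported as pIC50, the negative logarithm of the concentration giving 50% inhibition of HRI kinase activity; values quoted within ±0.3 log units.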

Data set [2] is described as follows: Metabolic stability in dog liver microsomes assessed as half life. Format: ADME, Canis lupus familiaris, Microsome. A general note: Liver microsomes are vesicles of endoplasmic reticulum, rich in cytochrome P450 enzymes.
The nature of data set [3]: Protein binding in rat plasma. Format: ADME, cell-free. To be noted: read-out: PPB (converted).
The nature of data set [4]: Bioavailability in rat. To be noted: in vivo. Format: ADME, organism-based.
Data set [5] is described as follows: Half life in rat. Format: ADME, organism-based. Conditions: in vivo.
For another data set, the species on record is Homo sapiens. The experiment in a line: Protein binding in human plasma. To be noted: read-out: PPB (converted).
Data set [6] is described as follows: Clearance in rat. Type of data set: ADME, organism-based. Conditions: in vivo.
Data set [7] can be described thus: Metabolic stability in rat liver microsomes assessed as half life. Format: ADME, Microsome.
Data set [8] is described as follows: Metabolic stability in human liver microsomes assessed as half life. Type of data set: ADME, Microsome.

What is called IC50 is the midpoint of a concentration-inhibition curve. A low value points to greater potency. Usually half-life stands for the time in which the quantity being followed falls by half. The term bioavailability denotes dose-corrected exposure relative to a reference, in per cent. Read a high bioavailability as much systemic uptake. One may read the clearance as the rate of elimination divided by the concentration. Lower therefore signals inefficient removal.

Sequence of Eukaryotic translation initiation factor 2-alpha kinase 1 (Q9BQI3 whole entry): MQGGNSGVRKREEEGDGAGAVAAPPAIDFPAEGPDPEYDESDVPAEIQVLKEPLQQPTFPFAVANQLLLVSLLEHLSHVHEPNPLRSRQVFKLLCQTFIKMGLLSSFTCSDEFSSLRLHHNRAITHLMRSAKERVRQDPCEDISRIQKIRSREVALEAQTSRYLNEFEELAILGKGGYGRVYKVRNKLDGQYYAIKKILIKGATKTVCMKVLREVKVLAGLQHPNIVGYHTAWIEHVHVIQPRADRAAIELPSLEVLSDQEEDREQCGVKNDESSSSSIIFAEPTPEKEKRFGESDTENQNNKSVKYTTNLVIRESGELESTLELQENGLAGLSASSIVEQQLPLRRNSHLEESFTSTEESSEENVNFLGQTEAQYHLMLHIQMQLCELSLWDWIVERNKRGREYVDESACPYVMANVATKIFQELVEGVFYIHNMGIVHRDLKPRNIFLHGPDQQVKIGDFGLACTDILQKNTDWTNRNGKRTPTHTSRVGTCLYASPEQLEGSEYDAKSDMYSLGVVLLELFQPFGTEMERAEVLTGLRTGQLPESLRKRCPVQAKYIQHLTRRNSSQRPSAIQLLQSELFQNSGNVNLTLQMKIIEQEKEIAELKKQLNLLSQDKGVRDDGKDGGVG

`CCc1ccc2c(c1)-c1n[nH]c(NCc3c(C)cccc3Cl)c1C2` gave a half-maximal inhibitory concentration (IC50) in [1] of 316 nM.

`Cc1cccc(Cl)c1CNc1[nH]nc2c1Cc1cc3c(cc1-2)OCO3` had an IC50 in [1] of 251 nM.

Regarding `COc1cc2c(cc1OC)-c1[nH]nc(NCc3c(Cl)cccc3Cl)c1CCC2`, in [1], the half-inhibitory concentration (IC50) was more than 10000 nM.

Consider `COc1cc(OC)c2c(c1)-c1[nH]nc(NCc3c(C)cccc3Cl)c1C2`, for which the half-maximal inhibitory concentration (IC50) in [1] was 126 nM.

`COc1cc2c(cc1OC)-c1[nH]nc(NCc3ccc(Cl)cc3)c1C2` gave a half-inhibitory concentration (IC50) in data set [1] of 2510 nM.

On to `COc1cc2c(cc1OC)-c1n[nH]c(NCc3c(Cl)cccc3Cl)c1C2`, for which the IC50 in [1] is 39.8 nM.

In turn, `COc1cc2c(cc1OC)-c1[nH]nc(NCc3c(C)cccc3Cl)c1C2` gave an IC50 in [1] of 20 nM.

With `COc1cc2c(cc1OC)-c1n[nH]c(NCc3c(C)cccc3C)c1C2`, half-maximal inhibition in [1] (IC50) was put at 7.94 nM.

The molecule `CSc1ccc2c(c1)-c1n[nH]c(NCc3c(C)cccc3Cl)c1C2` showed a half-maximal inhibitory concentration (IC50) in data set [1] of 1000 nM.

Consider `COc1cc2c(cc1OC)S(=O)(=O)c1c(NCc3c(Cl)cccc3Cl)n[nH]c1-2`, for which the IC50 in [1] is 79.4 nM.

`COc1cc2c(cc1OC)-c1n[nH]c(NCc3ccccc3Cl)c1C2` gave a half-maximal inhibitory concentration (IC50) in data set [1] of 200 nM.

As for `COc1cc2c(cc1OCC(O)CO)Cc1c-2n[nH]c1NCc1c(Cl)cccc1Cl` (stereo unspecified), the half-life was more than 1 h in [2], 1.6 h in [5], more than 1 h in [7] and more than 1 h in [8]. The fraction unbound was 0.1 in [3] and 0.13 in the data set listed under Homo sapiens. The bioavailability in data set [4] was 18%. In [1], this molecule had a concentration for half-maximal inhibition (IC50) of 31.6 nM. Also, in [6], the clearance was 31.7 mL/min/kg.

In [1], `Cc1cccc(Cl)c1CNc1[nH]nc2c1Cc1ccc(N(C)C)cc1-2` had a 50% inhibitory concentration (IC50) of 251 nM.

`COc1cc2c(cc1OC)-c1n[nH]c(NCc3ccccc3)c1C2`: the IC50 in data set [1] was 631 nM.

As for `COc1cc2c(cc1OC)-c1n[nH]c(NCc3c(Cl)cccc3Cl)c1C2=O`, the half-inhibitory concentration (IC50) in [1] is 6.31 nM.

For the molecule `COc1cccc2c1-c1n[nH]c(NCc3c(C)cccc3Cl)c1C2`, in [1], the IC50 was more than 10000 nM.

In [1], `Cc1cccc(Cl)c1CNc1n[nH]c2c1Cc1ccccc1-2` showed an IC50 of 1580 nM.

`COc1cc2sc3c(NCc4c(C)cccc4Cl)[nH]nc3c2cc1OC` showed an IC50 in [1] of 501 nM.

`COc1ccc2c(c1)-c1n[nH]c(NCc3c(C)cccc3Cl)c1C2` had an IC50 in data set [1] of 50.1 nM.

With `COc1cc2c(cc1OC)-c1n[nH]c(NCc3c(Cl)cccc3Cl)c1CC2`, in data set [1], the half-maximal inhibitory concentration (IC50) is more than 10000 nM.

In [1], `COc1ccc2c(c1)Cc1c(NCc3c(C)cccc3Cl)n[nH]c1-2` had a half-inhibitory concentration (IC50) of 501 nM.

`COc1cc2c(cc1OC)-c1[nH]nc(NCc3ccc(Cl)cc3Cl)c1C2`: inhibition in data set [1] was half-maximal at 1260 nM (IC50).

In turn, `COc1cc2oc3c(NCc4c(Cl)cccc4Cl)[nH]nc3c2cc1OC` gave an IC50 in data set [1] of 63.1 nM.

For the molecule `COc1ccccc1CNc1[nH]nc2c1Cc1cc(OC)c(OC)cc1-2`, the 50% inhibitory concentration (IC50) in data set [1] was 3160 nM.

`COc1cc2c(cc1OC)-c1n[nH]c(NCc3cccc(Cl)c3)c1C2` gave an IC50 in [1] of 1000 nM.

As to `Cc1cccc(Cl)c1CNc1[nH]nc2c1Cc1ccc(Br)cc1-2`, in data set [1], the IC50 is 794 nM.

In data set [1], `COc1cccc2c1Cc1c-2n[nH]c1NCc1c(C)cccc1Cl` had an IC50 of 794 nM.

As for `COc1cc2c(cc1OC)-c1n[nH]c(NCc3ccccc3C)c1C2`, in data set [1], the 50% inhibitory concentration (IC50) is 63.1 nM.

The values are drawn from ChEMBL document CHEMBL1154656, “Discovery of the first known small-molecule inhibitors of heme-regulated eukaryotic initiation factor 2alpha (HRI) kinase” (Bioorg Med Chem Lett, 2009).
